Consider 18 compounds from PubChem BioAssay AID602148 (NMMLSC, 2011).

Activity calls are given as the source filed them.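 The calls were made as follows: active = a drop over time in fluorescent ligand binding to the VLA-4 integrin, graded weak or strong, level 1 or 2; inactive = no binding drop, level 0.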

This test concerns U937 deltaST FPR, LDV-FITC VLA-4 binding, flow cytometry. The experiment in a line: decrease of VLA-4 ligand affinity after FPR stimulation, mechanism study for Ras-related GTPase inhibitor project, U937 deltaST FPR cells, flow cytometry (AID 602148). Conditions: at 50 µM; stronger effect = higher value. The procedure, abridged:
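Test system – deltaST-FPR-expressing U937 cells · Incubation – 1024 s reading at 37 °C · Measured by – flow cytometry of LDV-FITC fluorescence · Control set – excess unlabeled LDV for nonspecific LDV-FITC binding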
On the technique in general: A flow cytometer gives signals particle by particle.
Turning to `Cc1ccc(C(=O)NC(=S)Nc2sc3c(c2C(=O)O)CC(C)(C)OC3)cc1`, the VLA-4 affinity decrease level (0-2) was 0 (inactive).

On to `CC1(C)Cc2c(sc(NC(=S)NC(=O)c3cccc(Br)c3)c2C(=O)O)CO1`, for which the VLA-4 affinity decrease level (0-2) was 2. Under `COc1ccc(C(=O)NC(=S)Nc2sc3c(c2C(=O)O)CC(C)(C)OC3)cc1` stands 1; under `CC1(C)Cc2c(sc(NC(=S)NC(=O)c3cccs3)c2C(=O)O)CO1`, 0 (inactive). On to `CC1(C)Cc2c(sc(NC(=S)NC(=O)c3ccccc3Br)c2C(=O)O)CO1`, for which the VLA-4 affinity decrease level (0-2) was 2. The same measure for `CCC1(C)Cc2c(sc(NC(=S)NC(=O)c3ccccc3)c2C(=O)O)CO1` (stereo not drawn): 0 (inactive); for `CC1(C)Cc2c(sc(NC(=S)NC(=O)C3CCCCC3)c2C(=O)O)CO1`: 1; for `O=C(NC(=S)Nc1sc2c(c1C(=O)O)CC1(CCCC1)OC2)c1ccccc1`: 0 (inactive). As to `CC1(C)Cc2c(sc(NC(=S)NC(=O)c3ccccc3F)c2C(=O)O)CO1`, the VLA-4 affinity decrease level (0-2) was 0 (inactive). The same measure for `CC1(C)Cc2c(sc(NC(=S)NC(=O)c3ccc(Br)cc3)c2C(=O)O)CO1`: 2; for `Cc1ccccc1C(=O)NC(=S)Nc1sc2c(c1C(=O)O)CC(C)(C)OC2`: 0 (inactive). Consider `CC(C)(C)C1Cc2c(sc(NC(=S)NC(=O)c3ccccc3)c2C(=O)O)CO1` (stereo not drawn), for which the VLA-4 affinity decrease level (0-2) was 0 (inactive).

With `Cc1cccc(C(=O)NC(=S)Nc2sc3c(c2C(=O)O)CC(C)(C)OC3)c1`, the VLA-4 affinity decrease level (0-2) is 0 (inactive). With `CC1(C)Cc2c(sc(NC(=S)NC(=O)c3ccc(F)cc3)c2C(=O)O)CO1`, the VLA-4 affinity decrease level (0-2) is 0 (inactive). The same measure for `CC1(C)Cc2c(sc(NC(=S)NC(=O)c3ccco3)c2C(=O)O)CO1`: 0 (inactive); for `COc1ccccc1C(=O)NC(=S)Nc1sc2c(c1C(=O)O)CC(C)(C)OC2`: 1; for `COc1cccc(C(=O)NC(=S)Nc2sc3c(c2C(=O)O)CC(C)(C)OC3)c1`: 2. Under `CC1(C)Cc2c(sc(NC(=S)NC(=O)c3cccc(F)c3)c2C(=O)O)CO1` stands 1.
